One series concerns Hepatitis C virus. Kind of series: Antiviral activity against HCV in human HuH7 cells assessed as inhibition of RNA replication after 4 days by FRET-based assay. The following applies: Huh-7, 96 h. It counts as functional, organism-based, Hepacivirus hominis. Put shortly:
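Huh-7 cells carrying an HCV replicon were seeded at 5 × 10³/well in complete DMEM with 500 µg/mL G418 and held 24 h at 37 °C, 5% CO₂. The medium was then refreshed and compounds were added at 0.1–100 µM (seven levels) from DMSO stock. After 4 days at 37 °C, cells were lysed. NS3 protease FRET signal was read at 340 ex/490 em. IFN-α2b (10000 units/well) served as positive control.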

A short description of series [1]: Cytotoxicity against human HuH7 cells assessed as reduction in cell proliferation. In kind it is cell-based, Huh-7.

The structures appear in SMILES notation. Bounds are passed on as bounds.

By EC50 is commonly meant the concentration at which the effect is half-maximal. One may read the CC50 as the concentration at which the toxic effect on the cells reaches its halfway point. Take `O=c1cc(CNCc2ccccc2)oc2ccc(O)c(O)c12`: the EC50 in the series with Hepatitis C virus was above 100 µM. In series [1], the CC50 is above 100 µM.

With `O=c1cc(CNCc2ccccc2Cl)oc2ccc(O)c(O)c12`, the EC50 in the series on Hepatitis C virus is above 100 µM. For the same compound, the CC50 in series [1] is above 100 µM.

Regarding `O=c1cc(CNCc2ccccc2Br)oc2ccc(O)c(O)c12`, the EC50 in the series with Hepatitis C virus is above 100 µM. In series [1], the CC50 was above 100 µM.

For `O=c1cc(CNCc2ccccc2I)oc2ccc(O)c(O)c12`, the EC50 in the series on Hepatitis C virus worked out at 6.3 µM. In addition, the CC50 in series [1] was determined as 87.3 µM.

Consider `O=c1cc(CNCc2ccccc2O)oc2ccc(O)c(O)c12`, for which, in the series on Hepatitis C virus, the EC50 was above 100 µM. For the same compound, the CC50 in series [1] was above 100 µM.

Consider `O=c1cc(CNCc2ccccc2[N+](=O)[O-])oc2ccc(O)c(O)c12`, for which the EC50 with Hepatitis C virus was above 100 µM. Further, the CC50 in series [1] is 41.3 µM.

Take `Cc1ccccc1CNCc1cc(=O)c2c(O)c(O)ccc2o1`: the EC50 in the series on Hepatitis C virus came out at 1.2 µM. For the same compound, the CC50 in series [1] turned out to be 52.2 µM.

Turning to `O=c1cc(CNCc2cccc(F)c2)oc2ccc(O)c(O)c12`, the EC50 in the series on Hepatitis C virus was above 100 µM. The CC50 in series [1] is above 100 µM.

In the case of `O=c1cc(CNCc2cccc(Br)c2)oc2ccc(O)c(O)c12`, the EC50 in the series on Hepatitis C virus amounted to 3.6 µM. Further, in series [1], the CC50 was above 100 µM.

As to `O=c1cc(CNCc2cccc(I)c2)oc2ccc(O)c(O)c12`, the EC50 in the series on Hepatitis C virus is 7.3 µM. Besides, the CC50 in series [1] is above 100 µM.

Take `O=c1cc(CNCc2cccc(O)c2)oc2ccc(O)c(O)c12`: the EC50 in the series on Hepatitis C virus was above 100 µM. The CC50 in series [1] is above 100 µM.

`O=c1cc(CNCc2cccc([N+](=O)[O-])c2)oc2ccc(O)c(O)c12`: in the series with Hepatitis C virus, the EC50 was above 100 µM. Further, in series [1], the CC50 is above 100 µM.

`Cc1cccc(CNCc2cc(=O)c3c(O)c(O)ccc3o2)c1`: the EC50 in the series on Hepatitis C virus worked out at 2 µM. The CC50 in series [1] was above 100 µM.

As to `O=c1cc(CNCc2ccc(F)cc2)oc2ccc(O)c(O)c12`, the EC50 in the series on Hepatitis C virus was above 100 µM. The 50% cytotoxic concentration (CC50) in series [1] is above 100 µM.

Regarding `O=c1cc(CNCc2ccc(Br)cc2)oc2ccc(O)c(O)c12`, in the series on Hepatitis C virus, the EC50 is above 100 µM. The CC50 in series [1] was above 100 µM.

For the compound `O=c1cc(CNCc2ccc(I)cc2)oc2ccc(O)c(O)c12`, the EC50 with Hepatitis C virus was found to be 4.1 µM. Moreover, the CC50 in series [1] was 41.7 µM.

With `O=c1cc(CNCc2ccc(O)cc2)oc2ccc(O)c(O)c12`, the EC50 with Hepatitis C virus is above 100 µM. Besides, in series [1], the CC50 amounted to 62.7 µM.

Regarding `O=c1cc(CNCc2ccc([N+](=O)[O-])cc2)oc2ccc(O)c(O)c12`, the EC50 in the series on Hepatitis C virus is above 100 µM. Moreover, in series [1], the CC50 was 73.3 µM.

In the case of `Cc1ccc(CNCc2cc(=O)c3c(O)c(O)ccc3o2)cc1`, the EC50 with Hepatitis C virus is 5.7 µM. Moreover, the CC50 in series [1] is above 100 µM.

Regarding `O=c1cc(CNCc2ccc(Cl)cc2)oc2ccc(O)c(O)c12`, the EC50 in the series on Hepatitis C virus is above 100 µM. The CC50 in series [1] was above 100 µM.

Consider `O=c1cc(CNCc2cccc(Cl)c2)oc2ccc(O)c(O)c12`, for which the concentration giving a half-maximal response (EC50) with Hepatitis C virus amounted to 14 µM. The CC50 in series [1] is above 100 µM.

These data come from ChEMBL document CHEMBL1777805, “2-Arylmethylaminomethyl-5,6-dihydroxychromone derivatives with selective anti-HCV activity” (Bioorg Med Chem Lett, 2011).
